Molecules are shown by their SMILES.

The test system of data set [1] is Tobacco mosaic virus. Description: In vivo antiviral activity against TMV assessed as protection effect at 500 ug/mL. The data set is classed as functional.
The test system of data set [2] is Tobacco mosaic virus. Briefly: In vivo antiviral activity against TMV assessed as curative effect at 500 ug/mL. The format is functional.
Data set [3] has as its system Tobacco mosaic virus. Description: In vitro antiviral activity against TMV assessed as inhibition rate at 500 ug/mL. The data set is classed as functional.
Data set [4] deals with Tobacco mosaic virus. Description: In vivo antiviral activity against TMV assessed as viral inactivation effect at 500 ug/mL. The format is functional.
The test system of data set [5] is Human immunodeficiency virus. Description: Antiviral activity against HIV infected in human TZM-bl cells at 10 uM after 48 hrs by luciferase-based reporter gene assay. The format is functional. The following applies: Human immunodeficiency virus 1, TZM-bl. In a few lines: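 TZM-bl cells seeded at 10^4 cells/well. Next day, compounds were added at 10 µM with AZT and MK-0518 reference controls, then pseudotyped HIV-1 was added (final DMSO 2%). Plates were incubated 48 h at 37 °C in humidified CO2. Steady-Glo substrate was added, cells lysed 20 min in the dark, and luciferase luminescence was read.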

A short description of data set [6]: Cytotoxicity against human TZM-bl cells at 10 uM after 48 hrs by MTT assay. The data set is classed as cell-based. A digest of the protocol:
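TZM-bl cells plated and held 18 h at 37 °C, then exposed to compounds for 48 h. MTT (5 mg/mL stock, 20 µL per well) added and incubated 3 h at 37 °C. Plates shaken 10 min at room temperature. OD550 read against a 690 nm reference. Single test concentration of 10 µM.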

For the compound `COc1c(C(=O)NCc2ccc(F)cc2)ccc2c1C(=O)N(C)C(c1ccc(F)cc1)N2` (centres undefined), the Activity is listed as 28.9% with Tobacco mosaic virus [1], 26.3% in the data set with Tobacco mosaic virus [2], 30.4% in the data set with Tobacco mosaic virus [4] and “Non-toxic” in data set [6]. In the data set on Tobacco mosaic virus [3], the inhibition at 500 µg/mL stood at 24.2%. Moreover, the inhibition at 10 µM in data set [5] worked out at 31%.

As to `COc1c(C(=O)NCc2ccc(F)cc2)ccc2c1C(=O)N(C)C(c1ccc([N+](=O)[O-])cc1)N2` (centres undefined), the Activity with Tobacco mosaic virus [1] is recorded as 20.3%; in the data set on Tobacco mosaic virus [2], 15%; with Tobacco mosaic virus [4], 18.9%; in data set [6] it was “Non-toxic”. In addition, the inhibition at 500 µg/mL with Tobacco mosaic virus [3] is 19.5%. Besides, the inhibition at 10 µM in data set [5] is 64.9%.

As to `COc1c(C(=O)NCc2ccc(F)cc2)ccc2c1C(=O)N(C)C(c1ccco1)N2` (centres undefined), the Activity in the data set on Tobacco mosaic virus [1] was 0%; in the data set on Tobacco mosaic virus [2], 0%; with Tobacco mosaic virus [4], 8.2%; in data set [6] it was “Non-toxic”. In addition, the inhibition at 500 µg/mL with Tobacco mosaic virus [3] worked out at 7.5%. Further, in data set [5], the inhibition at 10 µM is 8.1%.

As to `COc1c(C(=O)NCc2ccc(F)cc2)ccc2c1C(=O)N(C)C(c1cccs1)N2` (centres undefined), the Activity with Tobacco mosaic virus [1] is on record as 5.4%; in the data set on Tobacco mosaic virus [2] it was 0%; with Tobacco mosaic virus [4] it was 13.7%; in data set [6], “Non-toxic”. For the same compound, the inhibition at 500 µg/mL in the data set on Tobacco mosaic virus [3] is 16.3%. Moreover, the inhibition at 10 µM in data set [5] amounted to 17.5%.

As to `COc1c(C(=O)NCc2ccc(F)cc2)ccc2c1C(=O)N(C)C(c1ccccn1)N2` (centres undefined), the Activity with Tobacco mosaic virus [1] is on record as 8.7%; in the data set with Tobacco mosaic virus [2], 0%; with Tobacco mosaic virus [4] it was 15.2%; in data set [6], “Non-toxic”. The inhibition at 500 µg/mL with Tobacco mosaic virus [3] came out at 0%. Also, the inhibition at 10 µM in data set [5] turned out to be 9.9%.

Take `CCCCC1Nc2ccc(C(=O)NCc3ccc(F)cc3)c(OC)c2C(=O)N1C` (centres undefined): the inhibition at 10 µM in data set [5] was 3.2%. For the same compound, the Activity entry in data set [6] is listed as “Non-toxic”.

Consider `COc1c(C(=O)NCc2ccc(F)cc2)ccc2c1C(=O)N(C)C(Cc1ccc(F)cc1)N2` (centres undefined), for which the inhibition at 10 µM in data set [5] was found to be 15.6%. The Activity entry in data set [6] is “Non-toxic”.

With `COc1c(C(=O)NCc2ccc(F)cc2)ccc2c1C(=O)N(C)C(Cc1ccc([N+](=O)[O-])cc1)N2` (centres undefined), the inhibition at 10 µM in data set [5] is -17.7%. The Activity entry in data set [6] was “Non-toxic”.

`COc1c(C(=O)NCc2ccc(F)cc2)ccc2nc(-c3ccc(F)cc3)n(C)c(=O)c12`: the Activity was 7.4% in the data set with Tobacco mosaic virus [1], 8.2% with Tobacco mosaic virus [2], 13.3% with Tobacco mosaic virus [4] and “Non-toxic” in data set [6]. In addition, the inhibition at 10 µM in data set [5] was 27.6%.

As to `COc1c(C(=O)NCc2ccc(F)cc2)ccc2nc(-c3ccc([N+](=O)[O-])cc3)n(C)c(=O)c12`, the inhibition at 10 µM in data set [5] is -3.8%. Besides, the Activity entry in data set [6] is given as “Non-toxic”.

Consider `COc1c(C(=O)NCc2ccc(F)cc2)ccc2nc(-c3ccco3)n(C)c(=O)c12`, for which the Activity in the data set with Tobacco mosaic virus [1] is listed as 11.7%; with Tobacco mosaic virus [2] it was 8.9%; in the data set with Tobacco mosaic virus [4], 0%; in data set [6], “Non-toxic”. Moreover, in the data set on Tobacco mosaic virus [3], the inhibition at 500 µg/mL is 10%. In data set [5], the inhibition at 10 µM is 1.6%.

For `COc1c(C(=O)NCc2ccc(F)cc2)ccc2nc(-c3cccs3)n(C)c(=O)c12`, the Activity in the data set on Tobacco mosaic virus [1] is 12.7%; in the data set on Tobacco mosaic virus [2], 9.4%; in the data set on Tobacco mosaic virus [4], 20.4%; in data set [6] it was “Non-toxic”. Besides, the inhibition at 500 µg/mL in the data set with Tobacco mosaic virus [3] was 0%. In addition, the inhibition at 10 µM in data set [5] was 25.1%.

Consider `COc1c(C(=O)NCc2ccc(F)cc2)ccc2nc(-c3ccccn3)n(C)c(=O)c12`, for which the Activity in the data set on Tobacco mosaic virus [1] is reported as 19.5%; with Tobacco mosaic virus [2], 17.6%; with Tobacco mosaic virus [4], 29.4%; in data set [6] it was “Non-toxic”. Besides, the inhibition at 500 µg/mL in the data set with Tobacco mosaic virus [3] was determined as 21.3%. The inhibition at 10 µM in data set [5] is 44.6%.

As to `CCCCc1nc2ccc(C(=O)NCc3ccc(F)cc3)c(OC)c2c(=O)n1C`, the inhibition at 10 µM in data set [5] came out at 19.1%. Moreover, in data set [6], the Activity entry was “Non-toxic”.

As to `COc1c(C(=O)NCc2ccc(F)cc2)ccc2nc(Cc3ccc(F)cc3)n(C)c(=O)c12`, the Activity in the data set with Tobacco mosaic virus [1] is listed as 17.7%; with Tobacco mosaic virus [2], 15.2%; in the data set on Tobacco mosaic virus [4], 10.6%; in data set [6] it was “Non-toxic”. Besides, the inhibition at 500 µg/mL in the data set with Tobacco mosaic virus [3] worked out at 21.2%. Besides, the inhibition at 10 µM in data set [5] was -27.4%.

In the case of `COc1c(C(=O)NCc2ccc(F)cc2)ccc2nc(Cc3ccc([N+](=O)[O-])cc3)n(C)c(=O)c12`, the Activity with Tobacco mosaic virus [1] is reported as 12.4%; in the data set with Tobacco mosaic virus [2], 0%; with Tobacco mosaic virus [4] it was 0%; in data set [6], “Non-toxic”. For the same compound, the inhibition at 10 µM in data set [5] is -33.8%.

On to `Cn1c(-c2ccc(F)cc2)nc2ccc(C(=O)NCc3ccc(F)cc3)c(O)c2c1=O`, for which, in data set [5], the inhibition at 10 µM was determined as 68.4%. In addition, the Activity entry in data set [6] is given as “Non-toxic”.

For `Cn1c(-c2ccc([N+](=O)[O-])cc2)nc2ccc(C(=O)NCc3ccc(F)cc3)c(O)c2c1=O`, the inhibition at 10 µM in data set [5] was 77.5%. Moreover, the Activity entry in data set [6] is recorded as “Non-toxic”.

Regarding `Cn1c(-c2ccco2)nc2ccc(C(=O)NCc3ccc(F)cc3)c(O)c2c1=O`, the inhibition at 10 µM in data set [5] was -9.2%. Also, in data set [6], the Activity result is reported as “Non-toxic”.

As to `Cn1c(-c2cccs2)nc2ccc(C(=O)NCc3ccc(F)cc3)c(O)c2c1=O`, the Activity in the data set on Tobacco mosaic virus [1] is 9.8%; in the data set on Tobacco mosaic virus [2] it was 10.9%; with Tobacco mosaic virus [4], 8.2%; in data set [6], “Non-toxic”. Besides, the inhibition at 500 µg/mL in the data set on Tobacco mosaic virus [3] amounted to 14.5%. Further, the inhibition at 10 µM in data set [5] was found to be 33.2%.

For the compound `Cn1c(-c2ccccn2)nc2ccc(C(=O)NCc3ccc(F)cc3)c(O)c2c1=O`, the inhibition at 10 µM in data set [5] was -11%. The Activity entry in data set [6] was “Non-toxic”.

Regarding `CCCCc1nc2ccc(C(=O)NCc3ccc(F)cc3)c(O)c2c(=O)n1C`, in data set [5], the inhibition at 10 µM turned out to be 2.4%. Further, the Activity result in data set [6] is “Non-toxic”.

As for `Cn1c(Cc2ccc(F)cc2)nc2ccc(C(=O)NCc3ccc(F)cc3)c(O)c2c1=O`, in data set [5], the inhibition at 10 µM amounted to 49.5%. Further, the Activity result in data set [6] is on record as “Non-toxic”.

As to `Cn1c(Cc2ccc([N+](=O)[O-])cc2)nc2ccc(C(=O)NCc3ccc(F)cc3)c(O)c2c1=O`, the Activity is 16.8% with Tobacco mosaic virus [1], 13.3% with Tobacco mosaic virus [2], 12.7% with Tobacco mosaic virus [4] and “Non-toxic” in data set [6]. Further, in the data set with Tobacco mosaic virus [3], the inhibition at 500 µg/mL was 18.4%. In addition, in data set [5], the inhibition at 10 µM turned out to be 29%.

On to `Cc1nnc(C(=O)NC(C)(C)c2nc(C(=O)NCc3ccc(F)cc3)c(O)c(=O)n2C)o1` [RALTEGRAVIR], for which the inhibition at 10 µM in data set [5] came out at 95.2%.

For the compound `NC(=O)c1ncn([C@@H]2O[C@H](CO)[C@@H](O)[C@H]2O)n1` [RIBAVIRIN], the Activity with Tobacco mosaic virus [1] was found to be 39.6%; in the data set on Tobacco mosaic virus [2] it was 32.7%; in the data set with Tobacco mosaic virus [4] it was 34.2%. In addition, in the data set on Tobacco mosaic virus [3], the inhibition at 500 µg/mL was 38.5%.

Turning to `Cc1cn([C@H]2C[C@H](N=[N+]=[N-])[C@@H](CO)O2)c(=O)[nH]c1=O` [ZIDOVUDINE], in data set [5], the inhibition at 10 µM stood at 98.1%.

The values are drawn from ChEMBL document CHEMBL2034979, “Design, synthesis and antiviral activity of novel quinazolinones” (Eur J Med Chem, 2012).
